Data from ChEMBL document CHEMBL1629497, “Synthesis and biological evaluation of new N-alkyl 1-aryl-5-(1H-pyrrol-1-yl)-1H-pyrazole-3-carboxamides as cannabinoid receptor ligands” (Eur J Med Chem, 2010).
Active and inactive are the calls of the source. The calls are words filed in the database; no cut-off is given here.

What was measured:
Cannabinoid receptor 1 = Cannabinoid receptor 1 (Homo sapiens, UniProt P21554); test: biochemical; format: cell-based, HEK293
Cannabinoid receptor 2 = Cannabinoid receptor 2 (Homo sapiens, UniProt P34972); test: Displacement of [3H]CP-55,940 from recombinant human CB2 receptor transfected in HEK cells; format: cell-based, HEK293
Chain of Cannabinoid receptor 2 (P34972 whole entry): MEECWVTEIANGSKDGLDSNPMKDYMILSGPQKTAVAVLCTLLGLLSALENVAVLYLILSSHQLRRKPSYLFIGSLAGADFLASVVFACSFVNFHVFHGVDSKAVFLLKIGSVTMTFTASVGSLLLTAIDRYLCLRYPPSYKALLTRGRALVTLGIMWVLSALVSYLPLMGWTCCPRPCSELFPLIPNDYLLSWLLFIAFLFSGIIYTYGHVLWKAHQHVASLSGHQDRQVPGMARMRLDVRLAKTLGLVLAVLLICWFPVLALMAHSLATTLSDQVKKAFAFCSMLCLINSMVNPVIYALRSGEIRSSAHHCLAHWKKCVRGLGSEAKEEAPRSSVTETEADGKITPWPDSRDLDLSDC
Outline: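 Competition binding used membranes from HEK cells transfected with hCB1 or hCB2. Data are means of at least three experiments in duplicate. The selectivity index is Ki(CB2)/Ki(CB1).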

[1] = Mean residence time in Wistar rat brain at 10 mg/kg, ip; format: ADME, organism-based; set-up: dose 10 mg/kg, route intraperitoneal
Outline: (§1)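 Rats (n = 18) were dosed at 10 mg/kg i.p. in 2% Tween 80/98% saline (1 mL/kg). Plasma and brain were sampled at 30, 60, 120, 240 and 480 min and 24 h, then stored at −80 °C. Samples were extracted with internal standard and quantified by LC-MS/MS against calibration curves. Non-compartmental analysis was used, and brain penetration was taken as the AUC ratio. Values are means of three rats.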

[2] = Mean residence time in Wistar rat plasma at 10 mg/kg, ip; format: ADME, organism-based; set-up: dose 10 mg/kg, route intraperitoneal
Outline: as §1

Rattus norvegicus [3] = test: Antiobesity activity in diet-induced obese Wistar rat assessed as water intake at 1 mg/kg, ip measured after 24 hrs relative to vehicle-treated control; format: functional, organism-based; set-up: dose 1 mg/kg
Outline: (§2)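 Adult male Wistar rats (~500 g) were individually housed on an inverted 12:12 h cycle with free access to chow and water. Groups of 7–8, matched for body weight and 3-day food intake, received vehicle or compound i.p. (saline with a few drops of Tween 80, 3 mL/kg) 30 min before lights off. Food and water were weighed at 1–6 h and 24 h. Analysis was by ANOVA and Mann-Whitney.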

Rattus norvegicus [4] = test: Antiobesity activity in diet-induced obese Wistar rat assessed as reduction in food intake at 0.1 mg/kg, ip measured after 1 to 6 hrs relative to vehicle-treated control; format: functional, organism-based; set-up: dose 0.1 mg/kg
Outline: as §2

Rattus norvegicus [5] = test: Antiobesity activity in diet-induced obese Wistar rat assessed as water intake at 3 mg/kg, ip measured after 24 hrs relative to vehicle-treated control; format: functional, organism-based; set-up: dose 3 mg/kg
Outline: as §2

[6] = Cmax in Wistar rat plasma at 10 mg/kg, ip; format: ADME, organism-based; set-up: dose 10 mg/kg, route intraperitoneal
Outline: as §1

[7] = Half life in Wistar rat brain at 10 mg/kg, ip; format: ADME, organism-based; set-up: dose 10 mg/kg, route intraperitoneal
Outline: as §1

[8] = AUC (last) in Wistar rat plasma at 10 mg/kg, ip; format: ADME, organism-based; set-up: dose 10 mg/kg, route intraperitoneal, time 0 - last
Outline: as §1

Rattus norvegicus [9] = test: Antiobesity activity in diet-induced obese Wistar rat assessed as reduction in food intake at 1 mg/kg, ip measured after 24 hrs relative to vehicle-treated control; format: functional, organism-based; set-up: dose 1 mg/kg
Outline: as §2

[10] = Half life in Wistar rat plasma at 10 mg/kg, ip; format: ADME, organism-based; set-up: dose 10 mg/kg, route intraperitoneal
Outline: as §1

Rattus norvegicus [11] = test: Antiobesity activity in diet-induced obese Wistar rat assessed as water intake at 10 mg/kg, ip measured after 24 hrs relative to vehicle-treated control; format: functional, organism-based; set-up: dose 10 mg/kg
Outline: as §2

[12] = AUC in Wistar rat brain at 10 mg/kg, ip; format: ADME, organism-based; set-up: dose 10 mg/kg, route intraperitoneal
Outline: as §1

Brain = test: Drug level in Wistar rat brain at 10 mg/kg, ip; format: ADME, organism-based; set-up: dose 10 mg/kg, route intraperitoneal; conditions: in vivo
Outline: as §1

Rattus norvegicus [13] = test: Antiobesity activity in diet-induced obese Wistar rat assessed as water intake at 10 mg/kg, ip measured upto 6 hrs relative to vehicle-treated control; format: functional, organism-based; set-up: dose 10 mg/kg
Outline: as §2

[14] = Tmax in Wistar rat plasma at 10 mg/kg, ip; format: ADME, organism-based; set-up: dose 10 mg/kg, route intraperitoneal
Outline: as §1

[15] = Tmax in Wistar rat brain at 10 mg/kg, ip; format: ADME, organism-based; set-up: dose 10 mg/kg, route intraperitoneal
Outline: as §1

Rattus norvegicus [16] = test: Antiobesity activity in diet-induced obese Wistar rat assessed as water intake at 1 mg/kg, ip measured after upto 6 hrs relative to vehicle-treated control; format: functional, organism-based; set-up: dose 1 mg/kg
Outline: as §2

Rattus norvegicus [17] = test: Antiobesity activity in diet-induced obese Wistar rat assessed as water intake at 0.1 mg/kg, ip measured upto 6 hrs relative to vehicle-treated control; format: functional, organism-based; set-up: dose 0.1 mg/kg
Outline: as §2

Rattus norvegicus [18] = test: Antiobesity activity in diet-induced obese Wistar rat assessed as reduction in food intake at 10 mg/kg, ip measured after 24 hrs relative to vehicle-treated control; format: functional, organism-based; set-up: dose 10 mg/kg
Outline: as §2

Rattus norvegicus [19] = test: Antiobesity activity in diet-induced obese Wistar rat assessed as water intake at 0.1 mg/kg, ip measured after 24 hrs relative to vehicle-treated control; format: functional, organism-based; set-up: dose 0.1 mg/kg
Outline: as §2

[20] = Cmax in Wistar rat brain at 10 mg/kg, ip; format: ADME, organism-based; set-up: dose 10 mg/kg, route intraperitoneal
Outline: as §1

Rattus norvegicus [21] = test: Antiobesity activity in diet-induced obese Wistar rat assessed as reduction in food intake at 10 mg/kg, ip measured after 1 to 6 hrs relative to vehicle-treated control; format: functional; set-up: scale not given: the % may be the effect or the level left; conditions: route intraperitoneal
Outline: as §2

Rattus norvegicus [22] = test: Antiobesity activity in diet-induced obese Wistar rat assessed as reduction in food intake at 1 mg/kg, ip measured after 1 to 6 hrs relative to vehicle-treated control; format: functional; set-up: scale not given: the % may be the effect or the level left; conditions: route intraperitoneal
Outline: as §2

Rattus norvegicus [23] = test: Antiobesity activity in diet-induced obese Wistar rat assessed as reduction in food intake at 3 mg/kg, ip measured after 1 to 6 hrs relative to vehicle-treated control; format: functional; set-up: scale not given: the % may be the effect or the level left; conditions: route intraperitoneal
Outline: as §2

Rattus norvegicus [24] = test: Antiobesity activity in diet-induced obese Wistar rat assessed as reduction in food intake at 3 mg/kg, ip measured after 24 hrs relative to vehicle-treated control; format: functional, organism-based; set-up: dose 3 mg/kg
Outline: as §2

Rattus norvegicus [25] = test: Antiobesity activity in diet-induced obese Wistar rat assessed as water intake at 3 mg/kg, ip measured upto 6 hrs relative to vehicle-treated control; format: functional, organism-based; set-up: dose 3 mg/kg
Outline: as §2

Chain of Cannabinoid receptor 1 (P21554 whole entry): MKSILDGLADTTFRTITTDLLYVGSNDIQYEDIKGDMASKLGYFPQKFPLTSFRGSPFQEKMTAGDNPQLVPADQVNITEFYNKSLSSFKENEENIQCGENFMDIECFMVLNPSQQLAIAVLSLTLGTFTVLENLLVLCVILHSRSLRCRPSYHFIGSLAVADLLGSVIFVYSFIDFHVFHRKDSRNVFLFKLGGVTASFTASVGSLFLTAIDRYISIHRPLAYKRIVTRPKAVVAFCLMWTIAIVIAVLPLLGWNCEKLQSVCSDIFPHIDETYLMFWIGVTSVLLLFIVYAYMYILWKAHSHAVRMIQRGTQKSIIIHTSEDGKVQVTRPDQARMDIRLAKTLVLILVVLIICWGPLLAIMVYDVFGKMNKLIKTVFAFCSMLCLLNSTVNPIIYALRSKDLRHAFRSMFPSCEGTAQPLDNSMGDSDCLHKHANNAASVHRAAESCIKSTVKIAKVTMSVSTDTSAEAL

## Cc1c(C(=O)NCCC(C)(C)C)nn(-c2ccc(F)cc2F)c1-n1c(C)ccc1C
Cannabinoid receptor 1
  Ki: 90.7 nM
Cannabinoid receptor 2
  Ki: 163 nM

## CCCCNC(=O)c1nn(-c2ccc(Cl)cc2Cl)c(-n2c(C)ccc2C)c1C
Cannabinoid receptor 1
  Ki: 123 nM
Cannabinoid receptor 2
  Ki: 460 nM

## Cc1c(C(=O)NC(C)(C)C)nn(-c2ccc(Cl)cc2Cl)c1-n1cccc1
Cannabinoid receptor 1
  Ki: 89.5 nM
Cannabinoid receptor 2
  Ki: 14.6 nM

## CCC(C)(C)NC(=O)c1nn(-c2ccc(Cl)cc2Cl)c(-n2cccc2)c1C
Cannabinoid receptor 1
  Ki: 47.6 nM
Cannabinoid receptor 2
  Ki: 5.7 nM

## CCCCCNC(=O)c1nn(-c2ccc(Cl)cc2Cl)c(-n2c(C)ccc2C)c1C
Cannabinoid receptor 1
  Ki: 182 nM
Cannabinoid receptor 2
  Ki: 495 nM

## CCCCCCCNC(=O)c1nn(-c2ccc(F)cc2F)c(-n2c(C)ccc2C)c1C
Cannabinoid receptor 1
  Ki: 368 nM
Cannabinoid receptor 2
  Ki: 365 nM

## CCCCCNC(=O)c1nn(-c2ccc(Cl)cc2Cl)c(-n2cccc2)c1C
Cannabinoid receptor 1
  Ki: 81 nM
Cannabinoid receptor 2
  Ki: 206 nM

## Cc1c(C(=O)NC(C)C)nn(-c2ccc(Cl)cc2Cl)c1-n1c(C)ccc1C
Cannabinoid receptor 1
  Ki: 234 nM
Cannabinoid receptor 2
  Ki: 1800 nM

## CCC(C)(C)NC(=O)c1nn(-c2ccc(Cl)cc2Cl)c(-n2c(C)ccc2C)c1C
Cannabinoid receptor 1
  Ki: 193 nM
Cannabinoid receptor 2
  Ki: 121 nM

## Cc1c(C(=O)NCCCCCO)nn(-c2ccc(Cl)cc2Cl)c1-n1cccc1
Cannabinoid receptor 1
  Ki: 534 nM
Cannabinoid receptor 2
  Ki: 2340 nM

## CCCNC(=O)c1nn(-c2ccc(Cl)cc2Cl)c(-n2c(C)ccc2C)c1C
Cannabinoid receptor 1
  Ki: 290 nM
Cannabinoid receptor 2
  Ki: 1950 nM

## CCCCCCNC(=O)c1nn(-c2ccc(Cl)cc2Cl)c(-n2cccc2)c1C
[1]
  MRT: 14.3 h
[2]
  MRT: 14.8 h
Rattus norvegicus [3]
  Activity: inactive
Rattus norvegicus [4]
  Activity: inactive
Rattus norvegicus [5]
  Activity: inactive
Cannabinoid receptor 1
  Ki: 124 nM
[6]
  Cmax: 170 ng/mL
[7]
  half-life: 14.4 h
[8]
  AUC(0-t): 340 ng·h/mL
Rattus norvegicus [9]
  Activity: inactive
Cannabinoid receptor 2
  Ki: 383 nM
[10]
  half-life: 13.9 h
Rattus norvegicus [11]
  Activity: inactive
[12]
  AUC: 330 ng·h/mL
Brain
  Activity: 97%
Rattus norvegicus [13]
  Activity: inactive
[14]
  Tmax: 0.5 h
[15]
  Tmax: 0.5 h
Rattus norvegicus [16]
  Activity: inactive
Rattus norvegicus [17]
  Activity: inactive
Rattus norvegicus [18]
  Activity: inactive
Rattus norvegicus [19]
  Activity: inactive
[20]
  Cmax: 110 ng/mL
Rattus norvegicus [21]
  Activity: 25%
Rattus norvegicus [22]
  Activity: 10%

## CCCNC(=O)c1nn(-c2ccc(Cl)cc2Cl)c(-n2cccc2)c1C
Cannabinoid receptor 1
  Ki: 550 nM
Cannabinoid receptor 2
  Ki: 1500 nM

## Cc1c(C(=O)NC(C)C)nn(-c2ccc(Cl)cc2Cl)c1-n1cccc1
Cannabinoid receptor 1
  Ki: 519 nM
Cannabinoid receptor 2
  Ki: 1130 nM

## CCCCCCCNC(=O)c1nn(-c2ccc(Cl)cc2Cl)c(-n2cccc2)c1C
Cannabinoid receptor 1
  Ki: 211 nM
Cannabinoid receptor 2
  Ki: 255 nM

## CCCCNC(=O)c1nn(-c2ccc(Cl)cc2Cl)c(-n2cccc2)c1C
Cannabinoid receptor 1
  Ki: 273 nM
Cannabinoid receptor 2
  Ki: 796 nM

## CCCCCCCNC(=O)c1nn(-c2ccc(Cl)cc2Cl)c(-n2c(C)ccc2C)c1C
Cannabinoid receptor 1
  Ki: 97.2 nM
Cannabinoid receptor 2
  Ki: 205 nM

## Cc1c(C(=O)NCCCCCO)nn(-c2ccc(Cl)cc2Cl)c1-n1c(C)ccc1C
Cannabinoid receptor 1
  Ki: 372 nM
Cannabinoid receptor 2
  Ki: 3200 nM

## CCCCCCC(C)NC(=O)c1nn(-c2ccc(Cl)cc2Cl)c(-n2c(C)ccc2C)c1C (stereo unspecified)
Cannabinoid receptor 1
  Ki: 105 nM
Cannabinoid receptor 2
  Ki: 136 nM

## CCCCCCC(C)NC(=O)c1nn(-c2ccc(Cl)cc2Cl)c(-n2cccc2)c1C (stereo unspecified)
Cannabinoid receptor 1
  Ki: 157 nM
Cannabinoid receptor 2
  Ki: 237 nM

## Cc1c(C(=O)NCCC(C)(C)C)nn(-c2ccc(Cl)cc2Cl)c1-n1c(C)ccc1C
Rattus norvegicus [3]
  Activity: inactive
Rattus norvegicus [5]
  Activity: inactive
Cannabinoid receptor 1
  Ki: 37.5 nM
Cannabinoid receptor 2
  Ki: 134 nM
Rattus norvegicus [11]
  Activity: inactive
Rattus norvegicus [23]
  Activity: 10%
Rattus norvegicus [24]
  Activity: Active
Rattus norvegicus [13]
  Activity: inactive
Rattus norvegicus [18]
  Activity: Active
Rattus norvegicus [19]
  Activity: inactive
Rattus norvegicus [25]
  Activity: inactive
Rattus norvegicus [21]
  Activity: 30%

## CCCCCCNC(=O)c1nn(-c2ccc(F)cc2F)c(-n2c(C)ccc2C)c1C
Cannabinoid receptor 1
  Ki: 311 nM
Cannabinoid receptor 2
  Ki: 487 nM

## Cc1c(C(=O)NC(C)(C)C)nn(-c2ccc(Cl)cc2Cl)c1-n1c(C)ccc1C
Cannabinoid receptor 1
  Ki: 151 nM
Cannabinoid receptor 2
  Ki: 20.2 nM

## Cc1c(C(=O)NCCC(C)(C)C)nn(-c2ccc(Cl)cc2Cl)c1-n1cccc1
Cannabinoid receptor 1
  Ki: 45.6 nM
Cannabinoid receptor 2
  Ki: 52.4 nM
